Results as given in the EternaBench riboswitch data.

Tested on: MS2 coat protein
Assay: apparent Kd, MS2 coat protein; higher = weaker binding; RNA-MaP array; FMN 200 µM where present
In short: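 Designs on Illumina sequencing-chip clusters, transcribed by stalled E. coli RNA polymerase, were exposed to SNAP-549-labelled MS2 coat protein in doubling steps from 0.7 or 1.5 nM up to 3 µM, without and then with constant ligand. The buffer held 100 mM Tris-HCl pH 7.5, 80 mM KCl, 4 mM MgCl2, BSA, DTT, yeast tRNA and Tween-20. Apparent Kd values are medians of filtered per-cluster binding-curve fits to green signal normalised to red-channel RNA signal and control-cluster median Fmax.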

[1] = designed as: OFF switch for flavin mononucleotide, no ligand
[2] = ligand present: flavin mononucleotide, designed as: OFF switch for flavin mononucleotide
[3] = designed as: ON switch for flavin mononucleotide, no ligand
[4] = ligand present: flavin mononucleotide, designed as: ON switch for flavin mononucleotide

Row | Sequence | apparent Kd [1] [µM] | apparent Kd [2] [µM] | apparent Kd [3] [µM] | apparent Kd [4] [µM]
1 | CAGCCCUGAGGAUAUCCCUCCUUGUACAUGAGGAUCACCCAUGUUCUCCUCUGGGCCUUGGGAGAAGGCAGAUCUC | 0.0569 | 0.0495 |  | 
2 | CAUACGUCAGGAUAUCUGAUGUCUAACUUCGGUUAGACAUCAGAGAAGGGACAUGAGGAUCACCCAUGUAUGAA | 0.118 | 0.13 |  | 
3 | AGAUGACAAAGUCAUCUCGCGCUGACAUGAGGAUCACCCAUGUAGGAUAUAUUACUCAAAGAGUAAUAGAAGGACAUGUGUCUU | 0.0299 | 0.0722 |  | 
4 | UCUGUUUUGCGAGGAUAUCGACCAUUCCUCUUAACAUGAGGAUCACCCAUGUGCUAAUCCUACAACGAGAAGGCGCUCAUACUC | 0.25 | 0.348 |  | 
5 | AAUUCACAUGAGGAUCACCCAUGUCAGGAUAUGGUUUCACGUUUUUCUUUUCUUGAGGCCAGAAGGGACAGCUA | 0.0676 | 0.0791 |  | 
6 | GUAGCAUACCGAGGAUAUUCAUAUAAUAAAUAAACAUGAGGAUCACCCAUGUGGCGAAAGCCAAGGGAGAAGGCGGAAUGCUAC |  |  | 0.315 | 0.0264
7 | CUGUUAUAGGUCCAGAAUUACAACAUGAGGAUCACCCAUGUGCAGGAUAUCGGGUUAAUUUUCGACGAGAAGGGCAUAGUCACG | 0.0335 | 0.0641 |  | 
8 | GGUCGUCACAUCUACAUGAGGAUCACCCAUGUCAAAAGACAUGAGGAUAUGCUACCUAAUUGGUAGCAGAAGGCAUGGACGACC |  |  | 1.29 | 0.072
9 | AUAUAUAUAUAAGGAUAUGUAUAUCCAACAUGAGGAUCACCCAUGUUGAGGAUCACCCAUGUAAAGCAGAAGGUAUAUAUAUAU |  |  | 0.0291 | 0.018
10 | GGUGCCAUGUAGAAGGCAGAUCUGAUUCAGAUCUGAGGAUAUACAUGAGGAUCACCCAUGUAAAGGCACCUCACGAGAGUGCAA | 0.0105 | 0.0346 |  | 
11 | AGUAGAUCAGGAUAUACGUAAAUGGUAAUUAUGUAACUUUUACAUGAGGAUCACCCAUGUAGAAGGGAUCUACA | 0.0175 | 0.0181 |  | 
12 | ACCUUACAUGAGGAUCACCCAUGUUAGGAUAUCUCGCCUGCACAAACACAGCGCAGGCAGAGAAGGGACGCGGG | 0.0282 | 0.035 |  | 
13 | AAAACGUGAGGAUAUGCACCAACCAAGGUUUUUCGGGUACGACAUGAGGAUCACCCAUGUAGAAGGCACGAAAA | 0.0162 | 0.0129 |  | 
14 | UUUUUGUGAGGAUAUCAGUAGUAGAACAAUAGUACUACUACUGAGAAGGCACAUGAGGAUCACCCAUGUUUCUC | 0.0502 | 0.294 |  | 
15 | GUACAUGAGGAUCACCCAUGUAAAUGGGUAAAUAUAGAACGUAGAAGGAUGUAUUUACACAUGACAUAGGAUAUACUAUAUAGU | 0.0938 | 0.0739 |  | 
16 | AUGCUUCACACAGGAUAUUACAUGAGGAUCACCCAUGUUGGGCGGUAGCUCGAAAGAGCUACCGGUAAGAAGGGUGUGAAGCAU | 0.0304 | 0.0592 |  | 
17 | UAUAUGUCAGGAUAUUAGUAGUGGACGAAUAAGACUACUGCUGAGAAGGGACAUGAGGAUCACCCAUGUUCCUC | 0.0202 | 0.172 |  | 
18 | CCAGGCUGUGUGAGGAUAUGCUGGUCCUUGGAUCAGCAGAAGGCACAUGAGGAUCACCCAUGUGAAUAGCUUGG | 0.0169 | 0.03 |  | 
19 | ACAUGAUACAAGAAGGAUGUAUUUGAUUUGAUCAUAGGAUAUUGUUAUAUUGUUUACUCUAAUAACAUGAGGAUCACCCAUGUA |  |  | 0.00704 | 0.00695
20 | CAGUACUGAGGAUAUACAUGAGGAUCACCCAUGUGUCCCGGCUAGGAAACUAGCAAAAGUAGAAGGCAGUACUG | 0.024 | 0.516 |  | 
21 | CGUCAUCAAGUGAGGAUAUCGUCAAAUCAAUCAGGCGAGAAGGCACAUGAGGAUCACCCAUGUCGACUCAUCAC | 0.0154 | 0.0222 |  | 
22 | UUUAUAUAGUAAGGAUAUGUAUUAUGUUUAUCAACAGAAGGUACUGACAUGAGGAUCACCCAUGUUUUAGUGUGGGCAUGUAGU | 0.218 | 0.301 |  | 
23 | AGUAACAGAGGAUAUACUGUUUUAUGUGUUUGUUAUUUUGAACAUGAGGAUCACCCAUGUAGAAGGCUGAAUAA | 0.0222 | 0.0213 |  | 
24 | AUUAAUUAAUUAAUACAUGAGGAUCACCCAUGUAAUAAGAUCUAGGAUAUCAGCUCGUUUAGAGCUGAGAAGGAGAUCACAUGU |  |  | 0.0426 | 0.0372
25 | UAUUAACACGAAGGAUAUGGUUACAUGAGGAUCACCCAUGUAUGUAUAUUGAUCCAGAUUUUUGACCAGAAGGUCGUGAGUAAA | 0.108 | 0.285 |  | 
26 | UGGUACUAGGGAGGAUAUGGGAAGAUACAUGAGGAUCACCCAUGUUUAAGAUUGCCGAGAGGCAACUAGAAGGCCCUAGUACCU |  |  | 1.12 | 0.13
27 | AGCGUGUUAGGAUAUACACGACGCUGGGUAGCUAGCGGAGGGUAGAAGGGACAUGAGGAUCACCCAUGUUCGGG | 0.0741 | 0.105 |  | 
28 | UGGUACAUCGGAGGAUAUCAUGUAAAUACAUGAGGAUCACCCAUGUCGUACGAGAGUACGGAGAUUGAGAAGGCCGAUGUACCU |  |  | 0.0257 | 0.015

Row | Sequence | apparent Kd [1] [µM] | apparent Kd [2] [µM] | apparent Kd [3] [µM] | apparent Kd [4] [µM]
29 | UAGGUACGAGGAUAUACAUAGAUACAGACACAUGUAGAUGUACAUGAGGAUCACCCAUGUAGAAGGCGUAUAUA | 0.0678 | 0.237 |  | 
30 | UAUAUAUAAUAUAUUAACAUGAGGAUCACCCAUGUCGCUAGACAGGAUAUAUUUUAUUUUUUUAAGUAGAAGGGUCAUAUAAUU |  |  | 0.0637 | 0.0861
31 | GCAUGACAAAGUCAUGCAAUACGAACAUGAGGAUCACCCAUGUAGGAUAUGCUACUCAAAGAGUAGCAGAAGGACAUGUGUCUU | 0.0332 | 0.182 |  | 
32 | AAGGCGUCAGGAUAUCCAAUAUAUGACAUGAGGAUCACCCAUGUUUCCACUCGUACCUCCGGAGAAGGGACGAAUA | 0.0291 | 0.0275 |  | 
33 | GGACGUCUCAUUAACAUGAGGAUCACCCAUGUCAAAAGACAUGAGGAUAUGGAUCCUAAUUGGAUCCAGAAGGCAUGGACGUCC |  |  | 0.939 | 0.0592
34 | CUCACUCCAAAGAGCGCGUCUGCCUGAGAAGGGUGCUAAUUAAUUACAUGAGGAUCACCCAUGUCACAGGAUAUCAGGGUCGCU |  |  | 0.622 | 0.23
35 | UGAAAACAUGAGGAUCACCCAUGUCUAGGAGAUCGAGGAUAUGGGCCGGCACUAGGCGGGCCAGAAGGCGAAAAGU |  |  | 0.0608 | 0.0266
36 | ACUAGAUGAGGAUAUGCAUGUUUUCAUGUUCUUCUAGAUUAACAUGAGGAUCACCCAUGUAGAAGGCGUCUUUA | 0.0195 | 0.0348 |  | 
37 | CCAGACGUUGUAGGAUAUCUGAAAGGAAGUGUAAGAGAAGGAUAGUGUCUGUAAAACAUGAGGAUCACCCAUGUGGGCGCAUCC | 0.0196 | 0.0619 |  | 
38 | CAGUACUGAGGAUAUACAUGAGGAUCACCCAUGUGUUCCAGCGAGGAAACUAGCAAAAGUAGAAGGCAGUACUG | 0.0204 | 0.278 |  | 
39 | UGAUCUUUUGUUAGGAUAUGCUGUUUUUUUUUUCAGCAGAAGGGACAUGAGGAUCACCCAUGUUUUGUCAUAAA | 0.0124 | 0.0249 |  | 
40 | UGUCGGAGCAGAGGAUAUUACAUGAGGAUCACCCAUGUAUGAACCGAUAGCUGGAAACAGCAAUGUAAGAAGGCUGCUCCGACA | 0.019 | 0.258 |  | 
41 | AUAUCCGAAGCAGGAUAUCGGCAAGGUGUCGAGGUAGAGCGUACUCACAUGAGGAUCACCCAUGUCGAGAAGGGCUACAGGAUG | 0.0168 | 0.0724 |  | 
42 | GGUACUCAGAGAGUACCAAUACGAACAUGAGGAUCACCCAUGUAGGAUAUGCUACUCAAAGAGUAGCAGAAGGACAUGUGCCUA | 0.0149 | 0.101 |  | 
43 | GGGUACAUCGGAGGAUAUCAUGUAAAUACAUGAGGAUCACCCAUGUCCAUGGAGACAUCGGAGAUUGAGAAGGCCGAUGUACCG |  |  | 0.171 | 0.203
44 | CUUCUGUAAGGAUAUUGCGAUAAGCAUGACAUCGCCGGUCGCAAGAAGGUACAUGAGGAUCACCCAUGUGCGGU | 0.161 | 0.152 |  | 
45 | CGAUUAUUGAUCCAUUUUUACAACAUGAGGAUCACCCAUGUGCAGGAUAUCGUGGUGAUUAACUACGAGAAGGGCAAAUUCACG | 0.123 | 0.22 |  | 
46 | AAAAUGUGAGGAUAUGCGAAGGCGUCUGAUAGACGAGGCUAGCAGAAGGCACAUGAGGAUCACCCAUGUCCAAA | 0.0403 | 0.0603 |  | 
47 | UUCGUGCAGCUUUGCUGUACGAGUACAUGAGGAUCACCCAUGUAGGAUAUGGUACGCUUUGCGUGCUAGAAGGAUAUGUGUAGC | 0.033 | 0.037 |  | 
48 | ACAUGAGGAUCACCCAUGUAUUACAUGGUUAAGUUUAUUAACAGAAGGCGAAAUUACCACUUGAUCGAGGAUAUGUAUUCUAUU | 0.0491 | 0.0434 |  | 
49 | CAACGUACCAGAGGAUAUGAUUGUGGGUAAAGAGCGCUCAGGUGGCUACAUGAGGAUCACCCAUGUCAGAAGGCUGGAGUUCAA | 0.114 | 0.0596 |  | 
50 | AGCUGUGGCAGAGGAUAUACUUCAAUAAUCCAUUGCAAAUAGCGAUGGACAUGAGGAUCACCCAUGUAGAAGGCUGUCUCAGCA | 0.0199 | 0.0462 |  | 
51 | UCGAUAAGGAGAGGAUAUGGACAUGAGGAUCACCCAUGUACAUGGGAAUAUAUACUGAAUUUUUACUAGAAGGCUUACAUAUUU | 0.0167 | 0.0136 |  | 
52 | GGAUAGGACAGAGGAUAUACGUGCUAGAGAUACUAGCAAACUUUCCUCACAUGAGGAUCACCCAUGUAGAAGGCUGUCCUAUCG | 0.0211 | 0.483 |  | 
53 | GCCAGUUAUGUAGGAUAUGCGCGGCGAGCCUGAGCAGAAGGACAUGAGGAUCACCCAUGUGUUGCGGUUUGAGUACUAAUCGCU | 0.0315 | 0.171 |  | 
54 | CGUGUUAGAGGAGGAUAUAGCGCAAGAAGGUCGCUAGAAGGCCUUGACAUGAGGAUCACCCAUGUGAUCGGCUCUCUGGGUAAG | 0.211 | 0.141 |  | 
55 | GCGGCUCACAUGAGGAUCACCCAUGUUCGCAUAUUGUGAAACAGAAGGCGGACUCAGCGAUGGGCCGAGGAUAUGUUUCCCACA |  |  | 0.124 | 0.0258
